Activity calls are given as the source filed them. The rule behind the calls is not given here.
Tested on: Trypanosoma brucei
Test: Antitrypanosomal activity against axenic culture of Trypanosoma brucei Squib 427 infected in human MRC-5 SV2 cells assessed as reduction in parasite growth incubated for 72 hrs by resazurin reagent based fluorescence analysis
Format: functional, organism-based
Settings: not given
How it was run: (§1)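 Trypomastigotes were grown axenically in culture medium. Growth reduction was determined by the previously reported method, with and without added inhibitor.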

Row | SMILES | Activity
1 | COc1ccc(C[C@H](NC(=O)OC(C)(C)C)C(=O)N[C@@H](Cc2ccccc2)C(=O)NCC(=O)c2cccc(NC(=O)c3ccccn3)c2)cc1 | inactive
2 | CC(C)(C)OC(=O)N[C@H]1Cc2ccc(cc2)Oc2ccc(cc2NC(=O)c2ccccn2)C(=O)CNC(=O)[C@@H](Cc2ccccc2)NC1=O | inactive
3 | CC(C)C[C@@H]1NC(=O)[C@@H](NC(=O)OC(C)(C)C)Cc2ccc(cc2)Oc2ccc(cc2NC(=O)c2ccccn2)C(=O)CNC1=O | inactive
4 | CC(C)(C)C(=O)N[C@H]1Cc2ccc(cc2)Oc2ccc(cc2NC(=O)c2ccccn2)C(=O)CNC(=O)[C@H](Cc2ccccc2)NC1=O | inactive
5 | CC(C)(C)OC(=O)N[C@H]1Cc2ccc(cc2)Oc2ccc(cc2NC(=O)c2ccccn2)CCNC(=O)[C@H](Cc2ccccc2)NC1=O | inactive
6 | CC(=O)N[C@H]1Cc2ccc(cc2)Oc2ccc(cc2NC(=O)c2ccccn2)C(=O)CNC(=O)[C@H](Cc2ccccc2)NC1=O | inactive
7 | CC(C)(C)OC(=O)N[C@H]1CCc2ccc(cc2)Oc2ccc(cc2NC(=O)c2ccccn2)C(=O)CNC(=O)[C@H](Cc2ccccc2)NC1=O | inactive
8 | CC(C)(C)OC(=O)N[C@H]1Cc2ccc(cc2)Oc2ccc(cc2NC(=O)c2ccccn2)C(=O)CNC(=O)[C@H](c2ccccc2)NC1=O | inactive
9 | C[C@@H]1NC(=O)[C@@H](NC(=O)OC(C)(C)C)Cc2ccc(cc2)Oc2ccc(cc2NC(=O)c2ccccn2)C(=O)CNC1=O | inactive

Tested on: Trypanosoma brucei rhodesiense
Test: Antitrypanosomal activity against axenic culture of Trypanosoma brucei rhodesiense infected in human MRC-5 SV2 cells assessed as reduction in parasite growth incubated for 72 hrs by resazurin reagent based fluorescence analysis
Format: functional, organism-based
Settings: not given
How it was run: as §1

Row | SMILES | Activity
10 | COc1ccc(C[C@H](NC(=O)OC(C)(C)C)C(=O)N[C@@H](Cc2ccccc2)C(=O)NCC(=O)c2cccc(NC(=O)c3ccccn3)c2)cc1 | Active
11 | CC(C)(C)OC(=O)N[C@H]1Cc2ccc(cc2)Oc2ccc(cc2NC(=O)c2ccccn2)C(=O)CNC(=O)[C@@H](Cc2ccccc2)NC1=O | Active
12 | CC(C)C[C@@H]1NC(=O)[C@@H](NC(=O)OC(C)(C)C)Cc2ccc(cc2)Oc2ccc(cc2NC(=O)c2ccccn2)C(=O)CNC1=O | Active
13 | CC(C)(C)C(=O)N[C@H]1Cc2ccc(cc2)Oc2ccc(cc2NC(=O)c2ccccn2)C(=O)CNC(=O)[C@H](Cc2ccccc2)NC1=O | Active
14 | CC(C)(C)OC(=O)N[C@H]1Cc2ccc(cc2)Oc2ccc(cc2NC(=O)c2ccccn2)CCNC(=O)[C@H](Cc2ccccc2)NC1=O | Active
15 | CC(=O)N[C@H]1Cc2ccc(cc2)Oc2ccc(cc2NC(=O)c2ccccn2)C(=O)CNC(=O)[C@H](Cc2ccccc2)NC1=O | Active
16 | CC(C)(C)OC(=O)N[C@H]1CCc2ccc(cc2)Oc2ccc(cc2NC(=O)c2ccccn2)C(=O)CNC(=O)[C@H](Cc2ccccc2)NC1=O | Active
17 | CC(C)(C)OC(=O)N[C@H]1Cc2ccc(cc2)Oc2ccc(cc2NC(=O)c2ccccn2)C(=O)CNC(=O)[C@H](c2ccccc2)NC1=O | Active
18 | C[C@@H]1NC(=O)[C@@H](NC(=O)OC(C)(C)C)Cc2ccc(cc2)Oc2ccc(cc2NC(=O)c2ccccn2)C(=O)CNC1=O | Active

Tested on: not listed separately
Test: Cytotoxicity against mouse Peritoneal macrophage
Format: toxicity, cell-based
Settings: peritoneal macrophages

Row | SMILES | CC50
19 | CC(C)(C)OC(=O)N[C@H]1Cc2ccc(cc2)Oc2ccc(cc2NC(=O)c2ccccn2)CCNC(=O)[C@H](Cc2ccccc2)NC1=O | > 64 µM
20 | CC(C)(C)OC(=O)N[C@H]1Cc2ccc(cc2)Oc2ccc(cc2)C(=O)CNC(=O)[C@H](Cc2ccccc2)NC1=O | > 64 µM

Tested on: not listed separately
Test: Cytotoxicity against human MRC5 cells
Format: toxicity, cell-based
Settings: not given

Row | SMILES | CC50
21 | CC(=O)Nc1cc2ccc1Oc1ccc(cc1)C[C@H](NC(=O)OC(C)(C)C)C(=O)N[C@@H](Cc1ccccc1)C(=O)NCC2=O | > 64 µM
22 | CC(C)(C)OC(=O)N[C@H]1Cc2ccc(cc2)Oc2ccc(cc2NC(=O)c2ccccn2)C(=O)CNC(=O)[C@H](Cc2ccccc2)NC1=O | > 64 µM
23 | CC(C)(C)OC(=O)N[C@H]1Cc2ccc(cc2)Oc2ccc(cc2)C(=O)CNC(=O)[C@H](Cc2ccccc2)NC1=O | > 64 µM
